{"source": "ChEMBL document CHEMBL4316616", "about": "“Efficacy of TLR7 agonistic imidazoquinoline as immunochemotherapeutic agent against P. Berghei ANKA infected rodent host” (Bioorg Med Chem Lett, 2019)", "key": {"Plasmodium berghei [1]": {"test_system": "Plasmodium berghei", "experiment": "Antiparasitic activity against Plasmodium berghei ANKA infected in Laca mouse assessed as parasitemia at 10 mg/kg, po administered for 4 days measured on day 21 by Giemsa-staining based assay", "assay_type": "functional"}, "Plasmodium berghei [2]": {"test_system": "Plasmodium berghei", "experiment": "Antimalarial activity against Plasmodium berghei ANKA infected in Swiss albino mouse assessed as reduction in parasitemia at 25 mg/kg, po for 4 days dosed 2 hrs post infection and measured 5 days post infection by Giemsa staining based Peter's 4 day test", "assay_type": "functional", "design": "scale not given: the % may be the effect or the level left"}, "Plasmodium berghei [3]": {"test_system": "Plasmodium berghei", "experiment": "Antiparasitic activity against Plasmodium berghei ANKA infected in Laca mouse assessed as decrease in serum TNFalpha level at 10 mg/kg, po administered for 4 days measured on day 10 by sandwich ELISA", "assay_type": "functional, organism-based"}, "Plasmodium berghei [4]": {"test_system": "Plasmodium berghei", "experiment": "Antiparasitic activity against Plasmodium berghei ANKA infected in Laca mouse assessed as increase in Treg cell level in brain at 10 mg/kg, po administered for 4 days measured on day 10 by flow cytometry", "assay_type": "functional, organism-based"}, "Plasmodium berghei [5]": {"test_system": "Plasmodium berghei", "experiment": "Antiparasitic activity against Plasmodium berghei ANKA infected in Laca mouse assessed as increase in IFN-gamma level in serum at 10 mg/kg, po administered for 4 days measured on day 10 by sandwich ELISA"}, "Plasmodium berghei [6]": {"test_system": "Plasmodium berghei", "experiment": "Antiparasitic activity against Plasmodium berghei ANKA infected in Laca mouse assessed as increase in serum IL-27 level at 10 mg/kg, po administered for 4 days measured on day 10 by sandwich ELISA", "assay_type": "functional, organism-based"}, "Plasmodium berghei [7]": {"test_system": "Plasmodium berghei", "experiment": "Antiparasitic activity against Plasmodium berghei ANKA infected in Laca mouse assessed as reduction in CD8+ cell level in brain at 10 mg/kg, po administered for 4 days measured on day 10 by flow cytometry", "assay_type": "functional, organism-based"}, "Plasmodium berghei [8]": {"test_system": "Plasmodium berghei", "experiment": "Antiparasitic activity against Plasmodium berghei ANKA infected in Laca mouse assessed as reduction in CD3+ cell level in brain at 10 mg/kg, po administered for 4 days measured on day 10 by flow cytometry", "assay_type": "functional, organism-based"}, "Plasmodium berghei [9]": {"test_system": "Plasmodium berghei", "experiment": "Antiparasitic activity against Plasmodium berghei ANKA infected in Swiss albino mouse assessed as reduction in parasitemia at 10 mg/kg, po by Peter's 4 day test", "assay_type": "functional", "design": "scale not given: the % may be the effect or the level left"}, "Plasmodium berghei [10]": {"test_system": "Plasmodium berghei", "experiment": "Antiparasitic activity against Plasmodium berghei ANKA infected in Laca mouse assessed as reduction in CD4+ cell level in brain at 10 mg/kg, po administered for 4 days measured on day 10 and 21 by flow cytometry", "assay_type": "functional, organism-based"}, "[11]": {"experiment": "Toxicity in Laca mouse infected with Plasmodium berghei ANKA assessed as death at 10 mg/kg, po administered for 4 days measured on day 21", "assay_type": "organism-based", "details": "in vivo, 96 h", "method_in_brief": "(§1)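 Groups of 6 mice, infected i.p. on D0 with 1x10⁶ P. berghei ANKA parasitized RBCs. Chloroquine 10 mg/kg given orally in 0.2 mL/mouse daily D0–D3. Infected PBS-dosed and uninfected controls were included. Mice were followed for survival, with parasitemia checked on Giemsa-stained thin blood smears of individual mice.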"}, "Plasmodium berghei [12]": {"test_system": "Plasmodium berghei", "experiment": "Antiparasitic activity against Plasmodium berghei ANKA infected in Laca mouse assessed as increase in CD3+ cell level in spleen at 10 mg/kg, po administered for 4 days measured on day 10 by flow cytometry", "assay_type": "functional, organism-based"}, "Plasmodium berghei [13]": {"test_system": "Plasmodium berghei", "experiment": "Antiparasitic activity against Plasmodium berghei ANKA infected in Laca mouse assessed as reduction in parasitemia at 10 mg/kg, po administered for 4 days measured up to day 15 by Giemsa-staining based assay", "assay_type": "functional, organism-based"}, "Plasmodium berghei [14]": {"test_system": "Plasmodium berghei", "experiment": "Antiparasitic activity against Plasmodium berghei ANKA infected in Laca mouse assessed as parasitemia at 10 mg/kg, po administered for 4 days measured on day 17 by Giemsa-staining based assay", "assay_type": "functional"}, "[15]": {"experiment": "Toxicity in Laca mouse infected with Plasmodium berghei ANKA assessed as death at 10 mg/kg, po administered for 4 days measured after 21 days", "assay_type": "organism-based", "details": "in vivo, 504 h", "method_in_brief": "as §1"}, "Plasmodium berghei [16]": {"test_system": "Plasmodium berghei", "experiment": "Antiparasitic activity against Plasmodium berghei ANKA infected in Laca mouse assessed as increase in serum IL-10 level at 10 mg/kg, po administered for 4 days measured on day 10 by sandwich ELISA", "assay_type": "functional, organism-based"}, "Plasmodium berghei [17]": {"test_system": "Plasmodium berghei", "experiment": "Antiparasitic activity against Plasmodium berghei ANKA infected in Laca mouse assessed as increase in serum IL-12 level at 10 mg/kg, po administered for 4 days measured on day 10 by sandwich ELISA", "assay_type": "functional, organism-based"}}, "note": "The source made the active and inactive calls. No cut-off for these calls is given here."}
{"compound": "CCN(CC)CCCC(C)Nc1ccnc2cc(Cl)ccc12", "note": "(configuration not stated) [CHLOROQUINE]", "values": [{"measurement": "Activity", "setting": "Plasmodium berghei [1]", "result": 10.76, "unit": "%"}, {"measurement": "Activity", "setting": "Plasmodium berghei [2]", "result": 89.04, "unit": "%"}, {"measurement": "Activity", "setting": "Plasmodium berghei [3]", "result": "Active"}, {"measurement": "Activity", "setting": "Plasmodium berghei [4]", "result": "Active"}, {"measurement": "Activity", "setting": "Plasmodium berghei [5]", "result": "Active"}, {"measurement": "Activity", "setting": "Plasmodium berghei [6]", "result": "Active"}, {"measurement": "Activity", "setting": "Plasmodium berghei [7]", "result": "Active"}, {"measurement": "Activity", "setting": "Plasmodium berghei [8]", "result": "Active"}, {"measurement": "Activity", "setting": "Plasmodium berghei [9]", "result": 58.3, "unit": "%"}, {"measurement": "Activity", "setting": "Plasmodium berghei [10]", "result": "Active"}, {"measurement": "Activity", "setting": "[11]", "result": "Toxic"}, {"measurement": "Activity", "setting": "Plasmodium berghei [12]", "result": "Active"}, {"measurement": "Activity", "setting": "Plasmodium berghei [13]", "result": "Active"}, {"measurement": "Activity", "setting": "Plasmodium berghei [14]", "result": 5.99, "unit": "%"}, {"measurement": "Activity", "setting": "[15]", "result": "Toxic"}, {"measurement": "Activity", "setting": "Plasmodium berghei [16]", "result": "Active"}, {"measurement": "Activity", "setting": "Plasmodium berghei [17]", "result": "Active"}]}
